# Laboratory results reported in ChEMBL document CHEMBL4028911, “Discovery of a Small-Molecule Bromodomain-Containing Protein 4 (BRD4) Inhibitor That Induces AMP-Activated Protein Kinase-Modulated Autophagy-Associated Cell Death in Breast Cancer” (J Med Chem, 2017).
# Active and inactive are the calls of the source. The rule behind the calls is not given here.
# Legend:
# MDA-MB-231 [1] = assay: Induction of autophagy in human MDA-MB-231 cells assessed as increase in LC3-2 expression at 3 uM by Western blot analysis; format: functional, cell-based; details: TDE = time-dependent effect
# How it was run: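 MDA-MB-231 cells (DMEM, 10% FBS, 37 °C, 5% CO2) exposed to 3 μM for indicated times. Adherent and floating cells collected, lysed in RIPA with 1 mM PMSF at 4 °C for 1 h. Protein quantified by DC assay, resolved on 10-15% SDS-PAGE, blotted to PVDF, ECL detection.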
# [2] = target: Bromodomain-containing protein 3 (Homo sapiens, UniProt Q15059); assay: Inhibition of recombinant human N-terminal GST-tagged BRD3 bromodomain-1 (29 to 145 residues) expressed in Escherichia coli expression system after 120 mins by TR-FRET assay
# Bromodomain-containing protein 3, sequence (Q15059 whole entry, the tested form may be a part): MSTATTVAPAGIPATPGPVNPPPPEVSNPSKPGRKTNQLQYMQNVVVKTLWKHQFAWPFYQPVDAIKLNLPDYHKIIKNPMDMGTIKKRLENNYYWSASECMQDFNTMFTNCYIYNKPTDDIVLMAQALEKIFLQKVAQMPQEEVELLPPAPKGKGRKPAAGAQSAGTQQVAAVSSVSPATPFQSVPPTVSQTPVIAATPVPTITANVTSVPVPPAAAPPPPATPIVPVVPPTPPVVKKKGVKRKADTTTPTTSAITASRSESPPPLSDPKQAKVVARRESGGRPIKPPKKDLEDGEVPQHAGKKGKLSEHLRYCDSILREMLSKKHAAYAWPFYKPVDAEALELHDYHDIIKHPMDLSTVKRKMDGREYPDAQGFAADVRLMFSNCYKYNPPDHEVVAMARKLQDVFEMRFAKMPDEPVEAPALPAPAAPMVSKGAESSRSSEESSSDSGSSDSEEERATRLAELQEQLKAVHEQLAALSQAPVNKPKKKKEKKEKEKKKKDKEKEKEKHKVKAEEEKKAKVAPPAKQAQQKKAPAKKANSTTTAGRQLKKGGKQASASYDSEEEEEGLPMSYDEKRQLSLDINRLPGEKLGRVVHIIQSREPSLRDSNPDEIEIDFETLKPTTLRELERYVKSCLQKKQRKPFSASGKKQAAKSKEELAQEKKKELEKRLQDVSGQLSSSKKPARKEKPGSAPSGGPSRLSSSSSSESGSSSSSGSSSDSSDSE
# How it was run: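 TR-FRET bromodomain binding. Recombinant BRD domain, BET ligand and test agent in 20 μl assay buffer with 1% DMSO final. Incubated 120 min at room temperature. Blank lacks BET ligand.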
# MDA-MB-231 [3] = assay: Induction of autophagy in human MDA-MB-231 cells assessed as induction of autophagic vacuoles at 3 uM by MDC-based fluorescence microscopy; format: functional, cell-based
# How it was run: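 MDA-MB-231 cells exposed to 3 μM for indicated times, stained with 0.05 mM monodansylcadaverine, and autophagic vacuoles viewed by fluorescence microscopy.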
compound,measurement,setting,value
Cc1cc(-c2nc3sc4c(c3c(=O)[nH]2)CCN(C)C4)cc(C)c1O,Activity,MDA-MB-231 [1],Tde
same,IC50,[2],> 100 µM
same,Activity,MDA-MB-231 [3],Active
